Results published in PMC3404614 (Biochimica et Biophysica Acta, 2012).
“And” between values parts separate entries of the source, which are not always exact repeats. Equal values may be shown once. Read-outs that look alike come from different tables or passages of the source.

What was measured:
[1] = system: Lyn; conditions: cited from earlier work
[2] = system: SFK; conditions: cited from earlier work
[3] = system: Fyn; conditions: cited from earlier work
[4] = system: Src; conditions: cited from earlier work
[5] = system: Yes; conditions: cited from earlier work; for activation of Yes by EGF and PDGF: hepatocytes and fibroblasts
[6] = system: Hck; conditions: endothelial cells; cited from earlier work
[7] = system: adenylate cyclase; conditions: cited from earlier work; for activation of PLC cascades or adenylate cyclase: pancreatic acinar cell; for adenylate cyclase activation: rat pancreatic acini
[8] = system: endoplasmic reticulum Ca^2+-ATPase; assay: Effect of Ca2+ depletion on CCK- and TPA-stimulated pY416 Yes phosphorylation; format: cell-based, rat; conditions: for inhibition of TPA-/CCK-stimulated Yes activation (thapsigargin, words): TPA and CCK as stimulants
[9] = system: [Ca^2+i] increase stimulated by CCK; conditions: thapsigargin, calcium-free medium; cited from earlier work
[10] = system: PKC; assay: Effect of PKC inhibition on CCK- and TPA-stimulated pY416 Yes phosphorylation; format: cell-based, rat
Procedure, shortened: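 Rat acini were pretreated with the PKC inhibitor GF109203X (5 µM) during preincubation, then incubated with 100 nM CCK (1 min) or 1 µM TPA (2.5 min) at 37 °C. Lysates were immunoprecipitated with anti-Yes and blotted for pY416 Src family and total Yes, quantified by densitometry. Results are expressed as % of control, mean ± S.E., n=4.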

[11] = system: Akt; assay: pS473 Akt phosphorylation by pancreatic growth factors; format: cell-based; conditions: rat pancreatic acini; data not shown
[12] = system: cSrc; conditions: murine fibroblasts; cited from earlier work
[13] = system: Yes kinase; format: cell-based, rat
Procedure, shortened: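 Rat pancreatic acini were prepared by collagenase digestion, preincubated 2 h at 37 °C in HEPES buffer (pH 7.45), then exposed to graded concentrations of CCK or CCK-JMV at 37 °C. Yes was immunoprecipitated from lysates and immunoblotted for pY416 Src family, with total Yes as loading control, and quantified by densitometry.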

[14] = system: Yes kinase; format: cell-based, rat; conditions: for Yes pY416 phosphorylation, time course, 1 min: 1 min incubation; for tmax (Yes pY416 phosphorylation) / t1/2 (Yes pY416 phosphorylation): CCK (100 nM) or TPA (1 µM)
Procedure, shortened: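 Collagenase-dispersed rat acini were preincubated 2 h at 37 °C, then incubated with CCK (100 nM) or TPA (1 µM) for times up to 15 min. Yes was immunoprecipitated (4 µg anti-Yes, protein G, overnight 4 °C), then blotted for pY416 and total Yes and read by densitometry. Values are % of zero-time control, mean ± S.E., n=7, with t1/2 from curve fitting.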

[15] = system: Yes kinase; format: cell-based, rat; conditions: for association of Yes with p125FAK, PYK2, PI3K, PKD, p130Cas, Shc and PKCδ (Co-IP) / association of Yes with Raf, Cbl or ERK1/2 (Co-IP): CCK 100 nM 2.5 min or TPA 1 µM 5 min; for association of Yes with p125FAK, PYK2, PI3K, PKD, p130Cas, Shc and PKCδ (Co-IP): 8 experiments; for association between Yes and PI3K / association of Yes with autophosphorylated forms pY397 p125FAK and pY402 PYK2: CCK or TPA; for direct association of Raf, Cbl or ERK1/2 with Yes, reverse Co-IP: Cbl or ERK1/2 antibodies, detection with Yes antibodies; for association of Yes with Cbl or Erk 1/2 (Co-IP), discussion / association of Yes with focal adhesion kinases, PKCδ, Shc, p130Cas, PI3K, PTEN and PKD (Co-IP): TPA and CCK, physiological and supramaximal concentrations
[16] = system: Lyn; conditions: pancreatic acini; cited from earlier work
[17] = system: CCK2 receptors; assay: CCK2 receptor ligands: pY416 Yes phosphorylation in rat pancreatic acini; format: cell-based; conditions: gastrin 10 nM, 1 min
[18] = system: PKC-δ and Src; conditions: PC-12 cells and parotid cells; cited from earlier work
[19] = from CCK-JMV partial stimulation

## Endothelin-1: interacts with ET-1 and ET-3 receptors in the pancreatic acinar cell
[1]
  Lyn activation in pancreatic acinar cells: weakly stimulated
[2]; different cells
  SFK activation by endothelin: activates SFKs in different cells
[3]; endothelial cells
  Fyn activation by endothelin: activated the SFK Fyn
[4]; endothelial cells
  Src inhibition by endothelin: inhibited
[5]; endothelial cells
  Yes activity with endothelin: unaltered
[6]
  Hck inhibition by endothelin: inhibited
[7]
  activation of PLC cascades or adenylate cyclase: does not activate PLC cascades nor activate adenylate cyclase
[7]; listed as endothelin
  activation of PLC cascades or adenylate cyclase: does not stimulate phospholipase C or adenylate cyclase

## C/C=C(/C)C(=O)O[C@H]1C(C)=C2[C@H]([C@@H]1OC(=O)CCCCCCC)[C@@](C)(OC(C)=O)C[C@H](OC(=O)CCC)[C@@]1(O)[C@H]2OC(=O)[C@@]1(C)O [Thapsigargin]
[8]
  inhibition of TPA-/CCK-stimulated Yes activation (thapsigargin, words): inhibit TPA−/CCK-stimulated Yes
[8]; listed as thapsigargin
  inhibition of TPA-/CCK-stimulated Yes activation (thapsigargin, words): did not completely inhibit CCK-stimulated Yes activation
[8]; thapsigargin, calcium-depleting conditions, + CCK
  reduction of CCK-stimulated Yes activation by thapsigargin (Ca2+ depletion): 71%
[9]
  inhibition of CCK-stimulated [Ca2+]i increase: completely inhibit

## CN(C)CCCn1cc(C2=C(c3c[nH]c4ccccc34)C(=O)NC2=O)c2ccccc21 [GF109203X]
[10]; GF109203X + CCK
  decrease in CCK-stimulated activation of Yes by PKC inhibitor: 80%
[10]; TPA and CCK as stimulants
  inhibition of TPA-/CCK-stimulated Yes activation (PKC inhibitor, words): inhibit TPA−/CCK-stimulated Yes

## basic fibroblast growth factor [bFGF]
[11]
  pS473 Akt phosphorylation: stimulated pS473 Akt phosphorylation
[2]; bFGF, pancreatic acinar cells
  SFK activation in pancreatic acinar cells: not activate SFK
[12]
  cSrc activation: activate the SFK, cSrc

## insulin-like growth factor 1 [IGF-1]
[11]
  pS473 Akt phosphorylation: stimulated pS473 Akt phosphorylation
[4]; differentiating preadipocytes
  Src activation by IGF: stimulates Src activation

## Secretin: activates adenylate cyclase in rat pancreatic acini
[1]
  Lyn activation in pancreatic acinar cells: weakly stimulated
[2]; other studies
  SFK activation by secretin: activated the SFKs
[7]
  adenylate cyclase activation: activates adenylate cyclase

## platelet-derived growth factor [PDGF]
[11]
  pS473 Akt phosphorylation: stimulated pS473 Akt phosphorylation
[12]
  cSrc activation: activate the SFK, cSrc
[5]
  activation of Yes by EGF and PDGF: stimulated activation of Yes

## COOH-terminal octapeptide of cholecystokinin [CCK]
[13]; CCK 100 nM, means±S.E., 5 experiments
  maximal stimulation of Y416 phosphorylation of Yes: 280±16 % of control
[13]; CCK dose-response
  lowest concentration with detectable increase in Y416 phosphorylation of Yes: 10 pM
[13]; [19]
  share of CCK stimulation of Yes mediated by high affinity CCK1 receptor state: 64%
  share of CCK stimulation of Yes mediated by low affinity CCK1 receptor state: 36%
[14]; means±S.E., 7 experiments
  Yes pY416 phosphorylation, time course, 1 min: 310±43 % of control
  t1/2 (Yes pY416 phosphorylation): 0.309±0.042 min and 0.31±0.04 min
[14]; 7 experiments
  tmax (Yes pY416 phosphorylation): 1 min and 0.98±0.14 min
[14]; CCK, 30-second incubation, means±S.E., 7 experiments, p<0.05
  Yes pY416 phosphorylation, time course, 30 s: 278±27 % of control
[15]; CCK 100 pM and 0.1 nM, 2.5 min
  association of Yes with p125FAK (Co-IP), low CCK: not with ^p125FAK
[15]; CCK 100 pM and 0.1 nM, data not shown
  association of Yes with Raf, Cbl or ERK1/2 (Co-IP), low CCK: with Raf, Cbl or ERK1/2 (data not shown)
[15]
  association of Yes with p125FAK, PYK2, PI3K, PKD, p130Cas, Shc and PKCδ (Co-IP): produced an increase in the association of Yes
  association between Yes and PI3K: stimulated an association between Yes and PI3K
  association of Yes with autophosphorylated forms pY397 p125FAK and pY402 PYK2: stimulates an association of Yes with each of their specific autophosphorylated forms
  direct association of Raf, Cbl or ERK1/2 with Yes, reverse Co-IP: did not obtained any stimulated direct association with Yes
  association of Yes with Cbl or Erk 1/2 (Co-IP), discussion: not with Cbl or Erk 1/2
  association of Yes with focal adhesion kinases, PKCδ, Shc, p130Cas, PI3K, PTEN and PKD (Co-IP): stimulate the association of Yes
[15]; data not shown
  association of Yes with Raf, Cbl or ERK1/2 (Co-IP): not with Raf, Cbl or ERK1/2
[1]
  Lyn activation in pancreatic acinar cells: activated
[5]; rat pancreatic acinar cell line AR42J
  activation of Yes through CCK2 receptors: activate Yes through CCK2 receptors
[16]
  association of Lyn with PKC-δ, Shc, p125FAK and Pyk-2: stimulated its association with PKC-δ, Shc, p125FAK and Pyk-2

## bombesin
[1]
  Lyn activation in pancreatic acinar cells: activated

## Gastrin
[17]
  pY416 Yes phosphorylation by gastrin: did not produce any increase in pY416 Yes phosphorylation

## insulin: pancreatic growth factor
[11]
  pS473 Akt phosphorylation: stimulated pS473 Akt phosphorylation
[2]; skeletal muscle cells
  SFK activation by insulin: stimulates SFK activation
[3]; ovarian cells
  Fyn activation by insulin: stimulates Fyn activation

## CCCCCCCCCCCCCC(=O)O[C@@H]1[C@@H](C)[C@@]2(O)[C@@H](C=C(CO)C[C@]3(O)C(=O)C(C)=C[C@@H]23)[C@@H]2C(C)(C)[C@]12OC(C)=O [TPA, 12-O-tetradecanoylphorbol-13-acetate]
[14]; means±S.E., 7 experiments
  Yes pY416 phosphorylation, time course, 1 min: 153±25 % of control
  t1/2 (Yes pY416 phosphorylation): 1.25±0.24 min
[14]; 7 experiments
  tmax (Yes pY416 phosphorylation): 2.49±0.29 min
[14]; TPA, 2.5 min, means±S.E., 7 experiments, p<0.05
  Yes pY416 phosphorylation, time course, 2.5 min: 266±47 % of control
[14]; sustained increase
  duration of increased Yes pY416 phosphorylation: 15 min
[15]
  association of Yes with p125FAK, PYK2, PI3K, PKD, p130Cas, Shc and PKCδ (Co-IP): produced an increase in the association of Yes
  association between Yes and PI3K: stimulated an association between Yes and PI3K
  association of Yes with autophosphorylated forms pY397 p125FAK and pY402 PYK2: stimulates an association of Yes with each of their specific autophosphorylated forms
  direct association of Raf, Cbl or ERK1/2 with Yes, reverse Co-IP: did not obtained any stimulated direct association with Yes
  association of Yes with Cbl or Erk 1/2 (Co-IP), discussion: not with Cbl or Erk 1/2
  association of Yes with focal adhesion kinases, PKCδ, Shc, p130Cas, PI3K, PTEN and PKD (Co-IP): stimulate the association of Yes
[15]; data not shown
  association of Yes with Raf, Cbl or ERK1/2 (Co-IP): not with Raf, Cbl or ERK1/2
[16]
  association of Lyn with PKC-δ, Shc, p125FAK and Pyk-2: stimulated its association with PKC-δ, Shc, p125FAK and Pyk-2
[18]
  association of PKC-δ and Src: neither TPA nor carbachol stimulated the association of PKC-δ and Src

## vasoactive intestinal peptide [VIP]
[7]
  adenylate cyclase activation: activates adenylate cyclase

## Epidermal growth factor (NSNTGCPPSYDGYCLNGGVCMYVESVDRYVCNCVIGYIGERCQHRDLRWWKLR; UniProt P07522 974-1026, looked up) [EGF]
[11]
  pS473 Akt phosphorylation: stimulated pS473 Akt phosphorylation
[12]
  cSrc activation: activate the SFK, cSrc
[5]
  activation of Yes by EGF and PDGF: stimulated activation of Yes

## C[N+](C)(C)CCOC(N)=O [carbachol]
[1]
  Lyn activation in pancreatic acinar cells: activated
[18]
  association of PKC-δ and Src: neither TPA nor carbachol stimulated the association of PKC-δ and Src
